Reference: ChEMBL document CHEMBL5357066, “Development of Novel Membrane Disrupting Lipoguanidine Compounds Sensitizing Gram-Negative Bacteria to Antibiotics” (ACS Med Chem Lett, 2024)
Converted amounts (≈) assume the structure as drawn.

How the values were obtained:
[1] = test system: Enterococcus faecalis; assay: Antibacterial activity against vancomycin sensitive Enterococcus faecalis NCTC 775 assessed as bacterial growth inhibition incubated for overnight by microbroth dilution method
[2] = test system: Escherichia coli; assay: Synergistic antibacterial activity against Escherichia coli NCTC 12923 assessed as fold change in rifampicin MIC at <=0.25 times MIC incubated for overnight by microbroth dilution checkerboard assay relative to rifampicin alone; type: functional
Procedure, shortened: (§1)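 Checkerboard microdilution under MIC conditions (TSB, overnight, 37 °C). Two-fold series of each agent were combined on one plate before bacteria were added, and single-agent MICs were measured on the same plate. FIC = sum of combination MIC/alone MIC for each agent, taken from the most synergistic well. Three independent repeats, mean ± SD. ≤0.5 was taken as strong synergy and 0.5–<1 as weak.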

[3] = test system: Pseudomonas aeruginosa; assay: Synergistic antibacterial activity against Pseudomonas aeruginosa PAO1 assessed as fold change in rifampicin MIC at <=0.25 times MIC incubated for overnight by microbroth dilution checkerboard assay relative to rifampicin alone; type: functional
Procedure, shortened: (§2)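 Checkerboard microdilution in Tryptic Soy Broth, run like the MIC assay. Overnight TSB cultures were back-diluted to OD 0.01 and added 1:1 to the combined two-fold series of both agents, then incubated overnight at 37 °C. Growth/no-growth was called at <0.1 OD600. MICs alone were read on the same plates. FIC index came from the most synergistic well; three independent repeats, mean ± SD.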

[4] = test system: Acinetobacter baumannii; assay: Synergistic antibacterial activity against Acinetobacter baumannii ATCC 17978 assessed as fold change in rifampicin MIC at <=0.25 times MIC incubated for overnight by microbroth dilution checkerboard assay relative to rifampicin alone; type: functional
Procedure, shortened: as §1

[5] = test system: Pseudomonas aeruginosa; assay: Antibacterial activity against Pseudomonas aeruginosa PAO1 assessed as bacterial growth inhibition incubated for overnight by microbroth dilution method; type: functional
Procedure, shortened: (§3)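 Broth microdilution in Tryptic Soy Broth. DMSO stocks were diluted in TSB as 2-fold series. Overnight TSB cultures were back-diluted to OD 0.01 and mixed 1:1 with compound. Incubation was overnight at 37 °C. MIC was the lowest concentration without visible growth (<0.1 OD600). DMSO vehicle was checked at equivalent concentrations.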

[6] = test system: Klebsiella pneumoniae; assay: Synergistic antibacterial activity against […] Klebsiella pneumoniae M6 assessed as rifampicin MIC at <=0.25 times MIC incubated for overnight by microbroth dilution checkerboard assay; type: functional
Procedure, shortened: (§4)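 Checkerboard run under the MIC conditions (TSB, overnight, 37 °C). Antibiotic and lipoguanidine 2-fold series were combined on one plate before bacteria were added. Growth/no-growth was scored as for the MIC (<0.1 OD600). Single-agent MICs were measured on the same plates. Three independent repeats were done.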

[7] = test system: Klebsiella pneumoniae; assay: Synergistic antibacterial activity against Klebsiella pneumoniae NCTC 13368 assessed as fold change in rifampicin MIC at <=0.25 times MIC incubated for overnight by microbroth dilution checkerboard assay relative to rifampicin alone; type: functional
Procedure, shortened: as §4

[8] = test system: Acinetobacter baumannii; assay: Antibacterial activity against Acinetobacter baumannii AYE assessed as bacterial growth inhibition incubated for overnight by microbroth dilution method; type: functional
Procedure, shortened: as §3

[9] = test system: Pseudomonas aeruginosa; assay: Synergistic antibacterial activity against Pseudomonas aeruginosa NCTC 13437 assessed as rifampicin MIC at <=0.25 times MIC incubated for overnight by microbroth dilution checkerboard assay; type: functional
Procedure, shortened: as §2

[10] = test system: Klebsiella pneumoniae; assay: Antibacterial activity against ESBL Klebsiella pneumoniae NCTC 13368 assessed as bacterial growth inhibition incubated for overnight by microbroth dilution method
[11] = test system: Staphylococcus aureus; assay: Antibacterial activity against methicillin resistant Staphylococcus aureus USA 300 assessed as bacterial growth inhibition incubated for overnight by microbroth dilution method; type: functional
Procedure, shortened: (§5)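 Microbroth dilution in Tryptic Soy Broth. DMSO stocks were diluted in TSB as 2-fold series. Overnight TSB cultures were back-diluted to OD 0.01 and mixed 1:1 with compound. Incubation was overnight at 37 °C. MIC is the lowest concentration with no visible growth (<0.1 OD600). DMSO at equivalent concentrations was checked.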

[12] = test system: Enterococcus faecium; assay: Antibacterial activity against vancomycin resistant Enterococcus faecium NCTC 12204 assessed as bacterial growth inhibition incubated for overnight by microbroth dilution method; type: functional
Procedure, shortened: as §5

[13] = test system: Escherichia coli; assay: Synergistic antibacterial activity against Escherichia coli NCTC 12923 assessed as rifampicin MIC at <=0.25 times MIC incubated for overnight by microbroth dilution checkerboard assay; type: functional
Procedure, shortened: as §1

[14] = test system: Staphylococcus aureus; assay: Antibacterial activity against methicillin resistant Staphylococcus aureus NCTC 13616 assessed as bacterial growth inhibition incubated for overnight by microbroth dilution method; type: functional
Procedure, shortened: as §5

[15] = test system: Staphylococcus aureus; assay: Antibacterial activity against methicillin sensitive Staphylococcus aureus 1199B assessed as bacterial growth inhibition incubated for overnight by microbroth dilution method; type: functional
Procedure, shortened: as §5

[16] = test system: Acinetobacter baumannii; assay: Synergistic antibacterial activity against Acinetobacter baumannii AYE assessed as fold change in rifampicin MIC at <=0.25 times MIC incubated for overnight by microbroth dilution checkerboard assay relative to rifampicin alone; type: functional
Procedure, shortened: as §1

[17] = test system: Klebsiella pneumoniae; assay: Synergistic antibacterial activity against Klebsiella pneumoniae NCTC 13368 assessed as rifampicin MIC at <=0.25 times MIC incubated for overnight by microbroth dilution checkerboard assay; type: functional
Procedure, shortened: as §1

[18] = test system: Acinetobacter baumannii; assay: Antibacterial activity against Acinetobacter baumannii ATCC 17978 assessed as bacterial growth inhibition incubated for overnight by microbroth dilution method; type: functional
Procedure, shortened: as §3

[19] = test system: Enterococcus faecalis; assay: Antibacterial activity against vancomycin resistant Enterococcus faecalis NCTC 12201 assessed as bacterial growth inhibition incubated for overnight by microbroth dilution method; type: functional
Procedure, shortened: as §5

[20] = test system: Pseudomonas aeruginosa; assay: Synergistic antibacterial activity against Pseudomonas aeruginosa PAO1 assessed as rifampicin MIC at <=0.25 times MIC incubated for overnight by microbroth dilution checkerboard assay; type: functional
Procedure, shortened: as §2

[21] = test system: Pseudomonas aeruginosa; assay: Antibacterial activity against Pseudomonas aeruginosa NCTC 13437 assessed as bacterial growth inhibition incubated for overnight by microbroth dilution method; type: functional
Procedure, shortened: as §3

[22] = test system: Klebsiella pneumoniae; assay: Antibacterial activity against Klebsiella pneumoniae M6 assessed as bacterial growth inhibition incubated for overnight by microbroth dilution method
[23] = test system: Pseudomonas aeruginosa; assay: Synergistic antibacterial activity against Pseudomonas aeruginosa NCTC 13437 assessed as fold change in rifampicin MIC at <=0.25 times MIC incubated for overnight by microbroth dilution checkerboard assay relative to rifampicin alone; type: functional
Procedure, shortened: as §2

[24] = test system: Escherichia coli; assay: Antibacterial activity against Escherichia coli NCTC 12923 assessed as bacterial growth inhibition incubated for overnight by microbroth dilution method; type: functional
Procedure, shortened: as §3

[25] = test system: Staphylococcus aureus; assay: Antibacterial activity against methicillin sensitive Staphylococcus aureus ATCC 9144 assessed as bacterial growth inhibition incubated for overnight by microbroth dilution method; type: functional
Procedure, shortened: as §5

[26] = test system: Acinetobacter baumannii; assay: Synergistic antibacterial activity against Acinetobacter baumannii AYE assessed as rifampicin MIC at <=0.25 times MIC incubated for overnight by microbroth dilution checkerboard assay; type: functional
Procedure, shortened: as §1

[27] = test system: Escherichia coli; assay: Synergistic antibacterial activity against Escherichia coli NCTC 12923 assessed as fold change in novobiocin MIC at <=0.25 times MIC incubated for overnight by microbroth dilution checkerboard assay relative to novobiocin alone; type: functional
Procedure, shortened: as §1

[28] = test system: Acinetobacter baumannii; assay: Synergistic antibacterial activity against Acinetobacter baumannii ATCC 17978 assessed as rifampicin MIC at <=0.25 times MIC incubated for overnight by microbroth dilution checkerboard assay; type: functional
Procedure, shortened: as §1

Structure (SMILES)	MIC [1]	fold change (FC) [2]	fold change (FC) [3]	fold change (FC) [4]	MIC [5]	MIC [6]	fold change (FC) [7]	MIC [8]	MIC [9]	MIC [10]	MIC [11]	MIC [12]	MIC [13]	MIC [14]	MIC [15]	fold change (FC) [16]	MIC [17]	MIC [18]	MIC [19]	MIC [20]	also measured
CCCCCCCCCCNC(=N)NCCCCN	128 µg/mL (≈ 473 µM)	>=4	>=4	>=4	> 128 µg/mL	≤ 0.125 µg/mL	>=4	> 128 µg/mL	≤ 0.125 µg/mL	> 128 µg/mL	32 µg/mL (≈ 118 µM)	> 128 µg/mL	≤ 0.125 µg/mL	32 µg/mL (≈ 118 µM)	32 µg/mL (≈ 118 µM)	>=4	0.25 µg/mL	> 128 µg/mL	> 128 µg/mL	≤ 0.125 µg/mL	MIC [21]: > 128 µg/mL; MIC [22]: > 128 µg/mL; fold change (FC) [23]: >=4; MIC [24]: 128 µg/mL (≈ 473 µM); MIC [25]: 16 µg/mL (≈ 59.2 µM); MIC [26]: ≤ 0.125 µg/mL; fold change (FC) [27]: >=4; MIC [28]: ≤ 0.125 µg/mL
CC/C=C\C/C=C\C/C=C\CCCCCCCCNC(=N)NCCCCN	8 µg/mL (≈ 21.2 µM)	>=4	0	>=4	> 128 µg/mL	≤ 0.125 µg/mL	>=4	128 µg/mL (≈ 340 µM)	16 µg/mL	> 128 µg/mL	4 µg/mL (≈ 10.6 µM)	8 µg/mL (≈ 21.2 µM)	1 µg/mL	8 µg/mL (≈ 21.2 µM)	8 µg/mL (≈ 21.2 µM)	>=4	≤ 0.125 µg/mL	128 µg/mL (≈ 340 µM)	8 µg/mL (≈ 21.2 µM)	16 µg/mL	MIC [21]: > 128 µg/mL; MIC [22]: 128 µg/mL (≈ 340 µM); fold change (FC) [23]: 0; MIC [24]: 32 µg/mL (≈ 85 µM); MIC [25]: 8 µg/mL (≈ 21.2 µM); MIC [26]: ≤ 0.125 µg/mL; fold change (FC) [27]: 0; MIC [28]: ≤ 0.125 µg/mL
CCCCCCCC/C=C\CCCCCCCCNC(=N)NCCCCNC(=N)N	2 µg/mL (≈ 4.73 µM)	0	0	>=4	128 µg/mL (≈ 303 µM)	2 µg/mL	>=4	32 µg/mL (≈ 75.7 µM)	16 µg/mL	128 µg/mL (≈ 303 µM)	2 µg/mL (≈ 4.73 µM)	2 µg/mL (≈ 4.73 µM)	8 µg/mL	2 µg/mL (≈ 4.73 µM)	2 µg/mL (≈ 4.73 µM)	>=4	≤ 0.125 µg/mL	8 µg/mL (≈ 18.9 µM)	2 µg/mL (≈ 4.73 µM)	16 µg/mL	MIC [21]: > 128 µg/mL; MIC [22]: 16 µg/mL (≈ 37.9 µM); fold change (FC) [23]: 0; MIC [24]: 8 µg/mL (≈ 18.9 µM); MIC [25]: 4 µg/mL (≈ 9.46 µM); MIC [26]: ≤ 0.125 µg/mL; fold change (FC) [27]: >=4; MIC [28]: ≤ 0.125 µg/mL
